KCNK9 inh – KCNK9 potassium channel inhibitors, primary screen, HEK293 cells, thallium flux; FluxOR thallium flux fluorescence; hits give low values; B-score at 10 µM; hit rate 1.2% among 310,000; AID 488922, 2010;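 active means ratio B-score over 3 SD below the library mean, with starting fluorescence within 5 SD of its mean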;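 further: negative B-score means less thallium flux so channel inhibition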
KCNK3 block – human KCNK3 channel inhibitors, primary screen, CHO cells, FluxOR thallium flux, B-score | Potassium channel subfamily K member 3 (Homo sapiens), O14649 | FluxOR fluorescence; hits give low values | B-score at 10 µM | hit rate 0.84% among 340,000;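 active means B-score under library mean minus 4 SD, starting fluorescence ratio at most library mean plus 5 SD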;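 further: more negative B-score means stronger inhibition of thallium flux through KCNK3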
KCNQ1 inh – inhibitors of human KCNQ1 channel, primary screen, cell-based, thallium flux, high-throughput; Potassium voltage-gated channel subfamily KQT member 1 (Homo sapiens), P51787; CHO-K1 KCNQ1, FluxOR thallium flux fluorescence; hits give high values; B-score at 10 µM; hit rate 1.3% among 310,000; AID 2642, 2010;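 active means compounds whose thallium flux B-score, printed positive for inhibition, exceeds three library SD while starting fluorescence stays within three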;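 further: channel opened by potassium depolarization with thallium stimulus after 20 min compound exposure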
hERG rescue – hERG rescue from dofetilide block, primary screen, cell-based, CHO-hERG, FluxOR thallium flux, dofetilide IC70 | activation (rescue from dofetilide block), less the hit threshold, % at 10 µM | hit rate 0.51% among 310,000 | dofetilide IC70 present | AID 1511, 2009;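 active means activation above the mean of controls blocked by dofetilide plus 5 SD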;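 further: thallium influx through hERG after potassium depolarization seen as dye fluorescence rise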
KCNQ1 pot – potentiators or activators of KCNQ1 channel, primary screen, cell-based, thallium flux, high-throughput; Potassium voltage-gated channel subfamily KQT member 1 (Homo sapiens), P51787; CHO-K1 KCNQ1, thallium flux FluxOR fluorescence; hits give high values; B-score at 10 µM; hit rate 0.35% among 310,000;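 active means fluorescence ratio B-score, a plate-corrected score, at least three library SD, with initial intensity B-score within 5 SD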
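Medium – assay buffer, equal DMSO in all wells · Material – CHO-K1 cell line with stable KCNQ1 potassium channel expression · Signal – kinetic FluxOR thallium fluorescence, 10-s 1-Hz baseline, 110-s post-stimulus read · Compound – single concentration per compound, DMSO matched to controls · Schedule – 37 °C overnight plating, 90-min dark dye load, 20-min compound pretreatment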
PHOSPHO1 block – PubChem AID 1565; hit rate 1.1% among 290,000; recombinant PHOSPHO1, absorbance phosphatase assay; inhibition, % at 13.3 µM; in the data active means inhibition above about 60%
Target sequence (Q8TCT1 whole entry, looked up): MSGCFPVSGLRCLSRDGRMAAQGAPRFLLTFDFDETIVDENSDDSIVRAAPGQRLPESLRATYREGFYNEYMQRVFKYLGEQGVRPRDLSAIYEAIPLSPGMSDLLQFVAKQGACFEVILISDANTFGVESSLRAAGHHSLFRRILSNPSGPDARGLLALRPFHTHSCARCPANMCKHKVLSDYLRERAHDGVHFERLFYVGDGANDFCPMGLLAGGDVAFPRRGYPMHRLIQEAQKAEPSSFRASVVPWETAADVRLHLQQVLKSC
* = called active by the depositor; i = inactive; x = no result shown. The list is not random: actives were taken first. Their share in the collection is about 4%.

SMILES	KCNK9 inh	KCNK3 block	KCNQ1 inh	hERG rescue	KCNQ1 pot	PHOSPHO1 block
Cc1cccc(N=Nc2ccc(O)c3ncccc23)c1	i	i	i	2	10*	-2
O=C(Nc1ccccc1)c1ccc(CN2CCc3ccccc3C2)cc1	i	i	i	-5	i	23
Cc1cccc2cc(CN(CC3CCCO3)C(c3nnnn3Cc3ccco3)C(C)C)c(=O)[nH]c12 (centres undefined)	i	i	i	-14	i	29
CCOC(=O)c1c(C)nc(C)c(C(=O)OCC)c1-c1cccc(N)c1	i	i	i	-10	i	60*
O=C(c1cccs1)n1nc(-c2cccnc2)nc1NCc1ccco1	i	i	i	-11	i	27
S=c1nc(-c2ccco2)[nH][nH]1	i	i	i	-6	i	98*
CC1=C(C(=O)OC2CCCCC2)C(c2ccco2)C2=C(CC(C)(C)CC2=O)N1 (centres undefined)	i	i	i	-12	i	-2
CCS(=O)(=O)N1CCC(C(=O)Oc2ccccc2)CC1	i	i	i	-5	i	x
O=C(NC(=S)Nc1ccc(N2CCOCC2)cc1)c1cccs1	i	i	i	0	i	-3
COc1ccccc1N1C(=O)CC(Sc2n[nH]c(-c3cccc(C)c3)n2)C1=O (centres undefined)	i	i	i	-6	i	81*
COc1ccc(S(=O)(=O)Cc2ccc(C(=O)N3CCN(c4cc(C)ccc4C)CC3)o2)cc1	i	i	i	-10	i	45
Cc1ccc(NNC(=O)c2cc(C(C)(C)C)nn2Cc2ccccc2)cc1	i	i	i	-10	i	58
CCCC(C)NC(=O)CSc1nnc(-c2c[nH]c3ccccc23)o1 (centres undefined)	i	i	i	-13	i	73*
COc1cc2c(cc1NC(=S)Nc1cccc(C(F)(F)F)c1)oc1ccccc12	i	i	7*	-21	i	28
O=c1c2ccc(Cl)cc2[nH]c(=S)n1CCC1=CCCCC1	i	i	i	25*	20*	-8
COc1ccc(Br)cc1C(=O)NC(=S)Nc1c(C)n(C)n(-c2ccccc2)c1=O	i	i	i	4.8*	i	34
O=C(O)c1cc(-c2ccc(/C=c3\sc4nc5ccc(Br)cc5n4c3=O)o2)ccc1Cl	i	x	i	-16	i	-78
Cc1c(C)n(C(=O)CSc2nccn2C)c2ccccc12	i	i	i	-4	i	61*
CC(NC(=O)COC(=O)c1cc(NS(=O)(=O)c2ccc(Cl)c([N+](=O)[O-])c2)ccc1O)C1CC2CCC1C2 (centres undefined)	i	i	11*	-13	i	0
CC(NC(=O)c1cc2ccccc2o1)c1ccccc1 (centres undefined)	i	i	i	-3	i	32
COc1cccc(NC(=O)c2cc3cccc(OC)c3o/c2=N\O)c1	i	x	7*	-9	i	x
CC1=C(C(=O)OCC(C)C)C(c2cccc(F)c2)N2C(=O)C(C)SC2=N1 (centres undefined)	-7.9*	i	i	-12	i	1
O=C1C(=C2CCCCC2)SC(=S)N1Cc1ccco1	i	i	i	-19	i	70*
CCOc1ccc(N(C)S(=O)(=O)c2cc(-c3cc(C)no3)ccc2C)cc1	i	i	i	-5	i	32
Cc1ccc(-n2c(C)cc(C3=NNC(=NC4CC4)SC3)c2C)cc1C	i	i	7*	-24	i	5
SMILES	KCNK9 inh	KCNK3 block	KCNQ1 inh	hERG rescue	KCNQ1 pot	PHOSPHO1 block
CC(=O)Oc1ccc(-c2cccc(C(=O)OCC(=O)Nc3ccccc3Oc3ccccc3)c2)cc1	i	i	i	-14	i	-1
CC(C)N(C(=O)CSc1nnc(CSc2ncccn2)n1C)C(C)C	i	i	i	-13	i	56
COc1ccccc1C(=O)NNC(=S)NC(=O)c1cccs1	i	i	i	-19	10*	-62
CCOC(=O)c1c(C2COc3ccccc3O2)csc1NC(=O)c1ccco1 (centres undefined)	i	i	i	-12	i	86*
N#CCC(=O)N/N=C/c1cn(Cc2ccccc2C#N)c2ccccc12	i	i	i	1	i	15
N#C/C(C(=O)NCc1ccco1)=C1/SC=C(c2ccccc2)N1c1ccccc1	i	i	i	-7	i	-1
CC(NS(=O)(=O)c1cccc(C(=O)N(C)Cc2ccc(N3CCOCC3)cc2)c1)c1ccccc1 (centres undefined)	x	i	x	x	x	x
O=c1[nH]c(-c2cccnc2)nc2sc(-c3ccccc3)cc12	i	i	i	6.9*	i	17
Oc1c(N=Nc2ccccn2)ccc2ccccc12	i	i	i	25*	29*	32
Cc1cc(C(=O)N(C)Cc2ccc(Br)cc2)no1	i	i	i	-2	i	85*
O=C(NC(=S)Nc1ccccc1N1CCCC1)c1ccccc1Br	i	i	i	14*	16*	48
CCCSc1nc2c(c(=O)[nH]c(=O)n2C)n1CC(O)COc1ccccc1 (centres undefined)	i	i	i	-2	i	6
O=C(O)CN1C(=O)/C(=C\c2cccc(OC(=O)c3ccco3)c2)SC1=S	i	i	i	-8	i	-13
O=C(NC(=S)Nc1nc2c(s1)CCCC2)c1ccc(C(=O)c2ccccc2)cc1	i	i	i	14*	9*	-9
COC(=O)c1c(/N=C/NOCc2ccc(Cl)cc2)sc2c1CCN(c1ncc(C(F)(F)F)cc1Cl)C2	i	i	i	-8	i	11
Cc1cc(NC(=O)CCCn2cnc([N+](=O)[O-])n2)no1	i	i	i	-2	i	-44
Clc1cc(Cl)c(OCc2nc(-c3ccccn3)no2)cc1Cl	i	i	i	-7	i	18
Cc1ccc(C)c(N2CCN(c3nc4ccccc4c(=O)n3Cc3ccccc3)CC2)c1	-7.6*	i	i	-12	i	13
FC(F)(F)c1cc(Oc2ccc(Cl)cc2)nc(-c2ccccn2)n1	i	i	i	-5	i	73*
CCc1ccccc1NC(=S)Nn1cnnc1	i	i	i	-11	i	61*
CN(C(=O)CSc1nnc(C2CC2)n1C1CC1)C1(C#N)CCCCC1	x	i	x	x	x	x
COc1cccc(C2(O)CCN(C(=O)C3CC3)CC2)c1	i	i	i	-4	i	30
O=C(c1cc(-c2ccc(Cl)cc2)nc2ccccc12)N1CCC1	i	i	8*	-27	i	x

Screens (PubChem)
